Experimental data: ChEMBL document CHEMBL1133253, “Improved antibacterial activities of coumarin antibiotics bearing 5',5'-dialkylnoviose: biological activity of RU79115” (Bioorg Med Chem Lett, 2000)
≈ marks a conversion by molar mass, not a printed value.

Tests used:
Enterococcus faecium = test: Tested for in vitro antibacterial activity against Enterococcus faecium 02D31P2 vancomycin teicoplanin erythromycin resistance phenotype; format: functional
Staphylococcus aureus [1] = test: IC50 was determined for gyrase B of Staphylococcus aureus against novobiocin (0.5 mg/mL) as reference; IC50nov/IC50comp
[2] = tested on: Staphylococcus epidermidis; test: Tested for in vitro antibacterial activity against Staphylococcus epidermidis 012GO42 oxacillin resistance phenotype; format: functional
Staphylococcus aureus [3] = test: Tested for in vitro antibacterial activity against Staphylococcus aureus 011 HT3 phenotype; format: functional
Staphylococcus aureus [4] = test: Tested for in vitro antibacterial activity against Staphylococcus aureus 011 GO64 ofloxacin oxacillin erythromycin resistance phenotype; format: functional
Streptococcus pyogenes = test: Tested for in vitro antibacterial activity against Streptococcus pyogenes O2A1UC1 phenotype; format: functional
Staphylococcus aureus [5] = test: Tested for in vitro antibacterial activity against Staphylococcus aureus 011 HT1 novobiocin resistance phenotype; format: functional
Mus musculus [6] = test: Minimum inhibitory concentration of the subcutaneously administered compound evaluated against Staphylococcus aureus HT-17 strain in mice (SC); format: functional
Mus musculus [7] = test: Minimum inhibitory concentration of the subcutaneously administered compound evaluated against […] PW3 strain in mice (SC); format: functional
Mus musculus [8] = test: Minimum inhibitory concentration of the subcutaneously administered compound evaluated against Staphylococcus aureus GO3 strain in mice (SC); format: functional
Mus musculus [9] = test: Protective dose of orally administered compound against intraperitoneally-induced septicaemia model ( vancomycin resistant Enterococci faecium D3HM3 strain) in murine; format: functional; conditions: po, read-out: PD50
Procedure, shortened: (§1)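 PD50 was measured in a murine septicaemia model, with infection induced intraperitoneally with the named Gram-positive strain. Test compound was given orally and the PD50 was calculated by the probit method.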

Mus musculus [10] = test: Protective dose of orally administered compound against intraperitoneally-induced septicaemia model ( vancomycin resistant Enterococci faecium D3HM4 strain) in murine; format: functional; conditions: po, read-out: PD50; procedure, shortened: as §1
Mus musculus [11] = test: Protective dose of orally administered compound against intraperitoneally-induced septicaemia model ( vancomycin resistant Enterococci faecium D3HT12 strain) in murine; format: functional; conditions: po, read-out: PD50; procedure, shortened: as §1
Mus musculus [12] = test: Protective dose of orally administered compound against intraperitoneally-induced septicaemia model (Enterococci faecium D3HT7 strain) in murine; format: functional; conditions: po, read-out: PD50
Mus musculus [13] = test: Protective dose of subcutaneously administered compound against intraperitoneally-induced septicaemia model (Staphylococcus aureus GO3) in murine; format: functional; conditions: sc, read-out: PD50
Procedure, shortened: (§2)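 Murine septicaemia was induced by intraperitoneal infection, and the compound was given subcutaneously. PD50 was derived by probit analysis.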

Mus musculus [14] = test: Protective dose of subcutaneously administered compound against intraperitoneally-induced septicaemia model (Staphylococcus aureus HT-17) in murine; format: functional; conditions: sc, read-out: PD50; procedure, shortened: as §2
Mus musculus [15] = test: Protective dose of subcutaneously administered compound against intraperitoneally-induced septicaemia model ([…] PW3 strain) in murine; format: functional; conditions: sc, read-out: PD50; procedure, shortened: as §2
Mus musculus [16] = test: Protective dose of orally administered compound against intraperitoneally-induced septicaemia model (Enterococci faecalis D2HT6 strain) in murine; format: functional; conditions: po, read-out: PD50; procedure, shortened: as §1

SMILES	MIC (Enterococcus faecium)	Ratio (Staphylococcus aureus [1])	MIC [2]	MIC (Staphylococcus aureus [3])	MIC (Staphylococcus aureus [4])	MIC (Streptococcus pyogenes)	MIC (Staphylococcus aureus [5])	MIC (Mus musculus [6])	MIC (Mus musculus [7])	MIC (Mus musculus [8])	ED50 (Mus musculus [9])	ED50 (Mus musculus [10])	ED50 (Mus musculus [11])	ED50 (Mus musculus [12])	ED50 (Mus musculus [13])	ED50 (Mus musculus [14])	ED50 (Mus musculus [15])	ED50 (Mus musculus [16])
C#CCONC(=O)O[C@H]1[C@@H](O)[C@H](Oc2ccc3c(O)c(/C(C)=N/OC)c(=O)oc3c2C)O[C@@H](CC)[C@@H]1OC	40 µg/mL (≈ 74.8 µM)	2.6	0.3 µg/mL (≈ 0.561 µM)	0.3 µg/mL (≈ 0.561 µM)	0.6 µg/mL (≈ 1.12 µM)	2.5 µg/mL (≈ 4.68 µM)	20 µg/mL (≈ 37.4 µM)	–	–	–	–	–	–	–	–	–	–	–
C#CCONC(=O)O[C@H]1[C@@H](O)[C@H](Oc2ccc3c(=O)c(/C(C)=N/OC)c(O)oc3c2C)O[C@@](C)(C=C)[C@@H]1OC	1.2 µg/mL (≈ 2.2 µM)	2.6	0.15 µg/mL (≈ 0.274 µM)	< 0.04 µg/mL	0.3 µg/mL (≈ 0.549 µM)	1.2 µg/mL (≈ 2.2 µM)	2.5 µg/mL (≈ 4.57 µM)	–	–	–	–	–	–	–	–	–	–	–
CO[C@@H]1[C@@H](OC(N)=O)[C@@H](O)[C@H](Oc2ccc3c(O)c(NC(=O)c4ccc(O)c(CC=C(C)C)c4)c(=O)oc3c2C)OC1(C)C [NOVOBIOCIN]	0.6 µg/mL (≈ 0.979 µM)	1	< 0.04 µg/mL	< 0.04 µg/mL	–	0.3 µg/mL (≈ 0.49 µM)	10 µg/mL (≈ 16.3 µM)	–	–	–	–	–	–	–	–	–	–	–
CO[C@@H]1[C@@H](OC(=O)c2ccc(C)[nH]2)[C@@H](O)[C@H](Oc2ccc3c(O)c(NC(=O)c4ccc(O)c(CC=C(C)C)c4)c(=O)oc3c2Cl)OC1(C)C [CHLOROBIOCIN]	< 0.04 µg/mL	1.7	–	< 0.04 µg/mL	–	< 0.04 µg/mL	0.6 µg/mL (≈ 0.861 µM)	–	–	–	–	–	–	–	–	–	–	–
CC(=O)NC[C@H]1CN(c2ccc(N3CCOCC3)c(F)c2)C(=O)O1 [LINEZOLID]	–	–	–	–	–	–	–	1.2 µg/mL (≈ 3.56 µM)	1.2 µg/mL (≈ 3.56 µM)	2.5 µg/mL (≈ 7.41 µM)	2.1 mg/kg	8.6 mg/kg	1.8 mg/kg	2.4 mg/kg	8.7 mg/kg	5.8 mg/kg	3 mg/kg	4.2 mg/kg
C#CCONC(=O)O[C@H]1[C@@H](O)[C@H](Oc2ccc3c(O)c(/C(C)=N/OC)c(=O)oc3c2C)OC(CC)(CC)[C@@H]1OC	0.6 µg/mL (≈ 1.07 µM)	4	< 0.04 µg/mL	< 0.04 µg/mL	0.08 µg/mL (≈ 0.142 µM)	0.6 µg/mL (≈ 1.07 µM)	2.5 µg/mL (≈ 4.44 µM)	–	–	–	–	–	–	–	–	–	–	–
